Test results: ChEMBL document CHEMBL3085659, “Synthesis, antiproliferative and apoptosis-inducing activity of thiazolo[5,4-d]pyrimidines” (Eur J Med Chem, 2013)
Activity calls are given as the source filed them. No cut-off for these calls is given here.

How the values were obtained:
PC-3 [1] = experiment: Antiproliferative activity against human PC3 cells assessed as growth inhibition at 10 uM after 48 hrs by SRB assay; format: functional; settings: PC-3, 48 h, read-out: GI
HL-60 [2] = experiment: Antiproliferative activity against human HL60 cells assessed as growth inhibition at 10 uM after 48 hrs by SRB assay; format: functional; settings: HL-60, 48 h, read-out: GI
A549 [3] = experiment: Antiproliferative activity against human A549 cells assessed as growth inhibition at 10 uM after 48 hrs by SRB assay; format: functional; settings: A549, 48 h, read-out: GI
A-431 = experiment: Antiproliferative activity against human A431 cells assessed as growth inhibition at 10 uM after 48 hrs by SRB assay; format: functional; settings: A-431, 48 h, read-out: GI
[4] = Antiproliferative activity against human MIAPaCa2 cells assessed as growth inhibition at 10 uM after 48 hrs by SRB assay; format: functional; settings: MIA PaCa-2, 48 h, read-out: GI
T98G = experiment: Antiproliferative activity against human T98G cells assessed as growth inhibition at 10 uM after 48 hrs by SRB assay; format: functional; settings: read-out: GI
T47D [5] = experiment: Antiproliferative activity against human T47D cells assessed as growth inhibition at 10 uM after 48 hrs by SRB assay; format: functional; settings: read-out: GI
[6] = Antiproliferative activity against human NCI-H322 cells assessed as growth inhibition at 10 uM after 48 hrs by SRB assay; format: functional; settings: NCI-H322, 48 h, read-out: GI
HL-60 [7] = experiment: Cell cycle arrest in human HL60 cells assessed as accumulation at S phase at 5 uM after 24 hrs using propidium iodide staining by flow cytometry (reference value: 50%); format: functional
HL-60 [8] = experiment: Induction of apoptosis in human HL60 cells assessed as loss of mitochondrial potential at 20 uM after 24 hrs using rhodamine-123 staining by flow cytometric analysis (reference value: 2%); format: functional
HL-60 [9] = experiment: Cell cycle arrest in human HL60 cells assessed as accumulation at G2 phase at 20 uM after 24 hrs using propidium iodide staining by flow cytometry (reference value: 10%); format: functional
HL-60 [10] = experiment: Induction of apoptosis in human HL60 cells at 30 uM after 24 hrs using propidium iodide staining by flow cytometry (reference value: 5%); format: functional
HL-60 [11] = experiment: Cell cycle arrest in human HL60 cells assessed as accumulation at G1 phase at 5 uM after 24 hrs using propidium iodide staining by flow cytometry (reference value: 40%); format: functional
HL-60 [12] = experiment: Induction of apoptosis in human HL60 cells assessed as loss of mitochondrial potential at 30 uM after 24 hrs using rhodamine-123 staining by flow cytometric analysis (reference value: 2%); format: functional
HL-60 [13] = experiment: Induction of apoptosis in human HL60 cells at 5 uM after 24 hrs using propidium iodide staining by flow cytometry (reference value: 5%); format: functional
HL-60 [14] = experiment: Induction of apoptosis in human HL60 cells assessed as reduction of procaspase-3 expression after 24 hrs by Western blot analysis; format: functional, cell-based
Outline: (§1)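 Cells treated 24 h (HL-60 at 5, 20, 30 µM; A549 at 1, 3, 10 µM); RIPA lysates, 70 µg protein resolved by SDS-PAGE, transferred to PVDF, blocked in 5% milk, probed for PARP-1 and procaspase-3 with HRP secondaries, ECL detection.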

A549 [15] = experiment: Antiproliferative activity against human A549 cells after 48 hrs by SRB assay; format: functional, cell-based; settings: A549, 48 h
HL-60 [16] = experiment: Antiproliferative activity against human HL60 cells after 48 hrs by SRB assay; format: functional, cell-based; settings: HL-60, 48 h
[17] = Antiproliferative activity against human MIAPaCa2 cells after 48 hrs by SRB assay; format: functional, cell-based; settings: MIA PaCa-2, 48 h
HL-60 [18] = experiment: Cell cycle arrest in human HL60 cells assessed as accumulation at G2 phase at 5 uM after 24 hrs using propidium iodide staining by flow cytometry (reference value: 10%); format: functional
HL-60 [19] = experiment: Induction of apoptosis in human HL60 cells assessed as morphological changes at 5 to 30 uM after 24 hrs using DAPI staining by fluorescence microscopic analysis; format: functional, cell-based
Outline: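 HL-60 treated 24 h at indicated concentrations, then methanol-fixed, DAPI-stained and examined by fluorescence microscopy for cellular and nuclear apoptotic morphology, following the A549 protocol.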

T47D [20] = experiment: Antiproliferative activity against human T47D cells after 48 hrs by SRB assay; format: functional, cell-based
HL-60 [21] = experiment: Induction of apoptosis in human HL60 cells at 20 uM after 24 hrs using propidium iodide staining by flow cytometry (reference value: 5%); format: functional
HL-60 [22] = experiment: Induction of apoptosis in human HL60 cells assessed as cleavage of PARP1 after 24 hrs by Western blot analysis; format: functional, cell-based; outline: as §1
HL-60 [23] = experiment: Cell cycle arrest in human HL60 cells assessed as accumulation at G1 phase at 20 uM after 24 hrs using propidium iodide staining by flow cytometry (reference value: 40%); format: functional
PC-3 [24] = experiment: Antiproliferative activity against human PC3 cells after 48 hrs by SRB assay; format: functional, cell-based; settings: PC-3, 48 h
HL-60 [25] = experiment: Cell cycle arrest in human HL60 cells assessed as accumulation at G1 phase at 30 uM after 24 hrs using propidium iodide staining by flow cytometry (reference value: 40%); format: functional
HL-60 [26] = experiment: Induction of apoptosis in human HL60 cells assessed as loss of mitochondrial potential at 5 uM after 24 hrs using rhodamine-123 staining by flow cytometric analysis (reference value: 2%); format: functional
HL-60 [27] = experiment: Cell cycle arrest in human HL60 cells assessed as accumulation at G2 phase at 30 uM after 24 hrs using propidium iodide staining by flow cytometry (reference value: 10%); format: functional
HL-60 [28] = experiment: Cell cycle arrest in human HL60 cells assessed as accumulation at S phase at 30 uM after 24 hrs using propidium iodide staining by flow cytometry (reference value: 50%); format: functional
HL-60 [29] = experiment: Cell cycle arrest in human HL60 cells assessed as accumulation at S phase at 20 uM after 24 hrs using propidium iodide staining by flow cytometry (reference value: 50%); format: functional

## Clc1ccc(Nc2nc3c(Cl)ncnc3s2)cc1
PC-3 [1]
  inhibition of growth at 10 µM: 18%
HL-60 [2]
  inhibition of growth at 10 µM: 18%
A549 [3]
  inhibition of growth at 10 µM: 46%
A-431
  inhibition of growth at 10 µM: 0%
[4]
  inhibition of growth at 10 µM: 10%
T98G
  inhibition of growth at 10 µM: 0%
T47D [5]
  inhibition of growth at 10 µM: 9%
[6]
  inhibition of growth at 10 µM: 47%

## CCN(CC)c1ncnc2sc(Nc3ccccc3)nc12
PC-3 [1]
  inhibition of growth at 10 µM: 19%
HL-60 [2]
  inhibition of growth at 10 µM: 31%
A549 [3]
  inhibition of growth at 10 µM: 48%
A-431
  inhibition of growth at 10 µM: 12%
[4]
  inhibition of growth at 10 µM: 9%
T98G
  inhibition of growth at 10 µM: 49%
T47D [5]
  inhibition of growth at 10 µM: 27%
[6]
  inhibition of growth at 10 µM: 39%

## Clc1ccc(Nc2nc3c(N4CCOCC4)ncnc3s2)cc1
PC-3 [1]
  inhibition of growth at 10 µM: 39%
HL-60 [2]
  inhibition of growth at 10 µM: 33%
A549 [3]
  inhibition of growth at 10 µM: 24%
A-431
  inhibition of growth at 10 µM: 0%
[4]
  inhibition of growth at 10 µM: 21%
T98G
  inhibition of growth at 10 µM: 22%
T47D [5]
  inhibition of growth at 10 µM: 40%
[6]
  inhibition of growth at 10 µM: 42%

## CN1CCN(c2ncnc3sc(Nc4ccc(Cl)cc4)nc23)CC1
PC-3 [1]
  inhibition of growth at 10 µM: 18%
HL-60 [2]
  inhibition of growth at 10 µM: 20%
A549 [3]
  inhibition of growth at 10 µM: 18%
A-431
  inhibition of growth at 10 µM: 21%
[4]
  inhibition of growth at 10 µM: 5%
T98G
  inhibition of growth at 10 µM: 20%
T47D [5]
  inhibition of growth at 10 µM: 21%
[6]
  inhibition of growth at 10 µM: 10%

## O=C(Nc1nc2c(Cl)ncnc2s1)c1ccccc1
PC-3 [1]
  inhibition of growth at 10 µM: 21%
HL-60 [2]
  inhibition of growth at 10 µM: 21%
A549 [3]
  inhibition of growth at 10 µM: 29%
A-431
  inhibition of growth at 10 µM: 0%
[4]
  inhibition of growth at 10 µM: 15%
T98G
  inhibition of growth at 10 µM: 23%
T47D [5]
  inhibition of growth at 10 µM: 32%
[6]
  inhibition of growth at 10 µM: 37%

## CN(C)c1ncnc2sc(Nc3ccccc3)nc12
PC-3 [1]
  inhibition of growth at 10 µM: 36%
HL-60 [2]
  inhibition of growth at 10 µM: 28%
A549 [3]
  inhibition of growth at 10 µM: 28%
A-431
  inhibition of growth at 10 µM: 10%
[4]
  inhibition of growth at 10 µM: 9%
T98G
  inhibition of growth at 10 µM: 45%
T47D [5]
  inhibition of growth at 10 µM: 31%
[6]
  inhibition of growth at 10 µM: 18%

## CCN1CCN(c2ncnc3sc(Nc4ccccc4)nc23)CC1
PC-3 [1]
  inhibition of growth at 10 µM: 19%
HL-60 [2]
  inhibition of growth at 10 µM: 24%
A549 [3]
  inhibition of growth at 10 µM: 25%
A-431
  inhibition of growth at 10 µM: 0%
[4]
  inhibition of growth at 10 µM: 9%
T98G
  inhibition of growth at 10 µM: 19%
T47D [5]
  inhibition of growth at 10 µM: 29%
[6]
  inhibition of growth at 10 µM: 27%

## c1ccc(Nc2nc3c(N4CCOCC4)ncnc3s2)cc1
PC-3 [1]
  inhibition of growth at 10 µM: 45%
HL-60 [2]
  inhibition of growth at 10 µM: 59%
HL-60 [7]
  Activity: 45%
HL-60 [8]
  Activity: 16%
A549 [3]
  inhibition of growth at 10 µM: 38%
HL-60 [9]
  Activity: 7%
HL-60 [10]
  Activity: 24%
HL-60 [11]
  Activity: 43%
A-431
  inhibition of growth at 10 µM: 4%
HL-60 [12]
  Activity: 26%
HL-60 [13]
  Activity: 9%
HL-60 [14]
  Activity: Dose-dependent effect
[4]
  inhibition of growth at 10 µM: 12%
A549 [15]
  IC50: 13 µM
HL-60 [16]
  IC50: 8 µM
T98G
  inhibition of growth at 10 µM: 26%
[17]
  IC50: 54 µM
HL-60 [18]
  Activity: 12%
HL-60 [19]
  Activity: Active
T47D [20]
  IC50: 59 µM
HL-60 [21]
  Activity: 12%
HL-60 [22]
  Activity: Dose-dependent effect
HL-60 [23]
  Activity: 51%
PC-3 [24]
  IC50: 17 µM
HL-60 [25]
  Activity: 41%
HL-60 [26]
  Activity: 9%
HL-60 [27]
  Activity: 5%
T47D [5]
  inhibition of growth at 10 µM: 12%
[6]
  inhibition of growth at 10 µM: 7%
HL-60 [28]
  Activity: 54%
HL-60 [29]
  Activity: 42%
